High-throughput results deposited in PubChem BioAssay by several laboratories.
In the library only some 3.4% were active in any assay of this set; here they are far more common.
MC4R ag barr: agonists of human melanocortin 4 receptor (MC4R) beta-arrestin. P32245. U2OS MC4R beta-arrestin complementation, luminescence; percent of melanotan II response, DMSO zero. activation, % at 8.9 µM. actives 0.98% (n = 360,000);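 active = activation above a per-plate cutoff, the mean activation of sample wells on that plate plus 3 SD, cut at about 8% in these data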
MC4R antagonist: human MC4R antagonism in cAMP assay; P32245; MC4R-expressing cells, MTII-stimulated cAMP, LANCE TR-FRET; inhibition, % at 6.5 µM; actives 0.48% (n = 360,000); AID 540295;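 active = inhibition above its plate's cutoff, the mean of tested wells on that plate plus 3 SD, cut at about 29% in these data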;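 also: 0% = Melanotan II alone and 100% = Melanotan II plus saturating MCL0020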
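System: U2OS-MC4R stable cell line; Technique: Eu-cAMP/anti-cAMP TR-FRET, emission 671 nm; Repeats: single well per compound; Also added: Melanotan II; Dosing: one concentration, 6.5 µM nominal; Schedule: 30-min compound, 1-h challenge, 1-h detection, room temperature.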
TMEM16A act: activators or potentiators of mouse TMEM16A chloride channel; Q8BHY3; HEK293 TMEM16A/YFP-H148Q/I152L, iodide quench fluorescence; hits give low values; B-score at 10 µM; actives 0.3% (n = 340,000);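 active = fluorescence-ratio B-score plate-corrected deviation score at least 3 library SD below zero, with starting fluorescence score within 5 deviations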;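 also: channel opened by trigger with iodide after compound preincubation; score built on the fluorescence ratio of max minus min over baseline; more negative score means more quench and so TMEM16A activation or potentiation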
MIN6 prolif: inducers of beta-cell replication in MIN6 cells. AID 2380. MIN6 cells proliferation, ATPlite luminescence, 48 h; cells starved in 0.2% serum; 100% = growth in 10% serum. actives 0.29% (n = 330,000). proliferation, % at 10 µM;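 active = compounds whose signal lies at least 3.5 SD above the mean of all wells on their plate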;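 also: 0% = DMSO-treated cells in low-serum medium and 100% = 10% serum control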
m5-HT2A agonist: mouse HTR2A agonism via beta-arrestin recruitment. actives 0.66% (n = 360,000). CHO-K1 mHTR2A beta-arrestin complementation, luminescence; percent of 30 µM serotonin response. activation, % at 7.6 µM;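 active = activation above a run cutoff, the mean activation of all tested compounds plus 3 SD, cut at about 14% in these data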;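 also: 0% = plate median of compound wells and 100% = 30 µM serotonin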
ANO1 block: blocks the mouse calcium-activated chloride channel TMEM16A. actives 1.2% (n = 310,000). Q8BHY3. HEK293 TMEM16A/YFP iodide influx fluorescence, ionomycin. normalized B-score (activity score, 25-100; higher = stronger inhibition) at 10 µM;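 active = ratio plate-corrected score three or more library SD toward inhibition, starting fluorescence score within five deviations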;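 also: score derived from kinetic fluorescence span divided by baseline fluorescence per well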
MOR ag counter: OPRM1 agonism in mouse HTR2A counterscreen; activation, % at 9.3 µM; shares compounds with m5-HT2A agonist; AID 624380; actives 5.3% (n = 2,300); U2OS OPRM1 beta-arrestin PathHunter, luminescence; DMSO 0%, DAMGO 9.3 µM 100%;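 active = mean activation above the mean of DMSO-only wells plus 3 SD, cut at about 0.5% in these data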
Target sequence (P35372 whole entry, looked up): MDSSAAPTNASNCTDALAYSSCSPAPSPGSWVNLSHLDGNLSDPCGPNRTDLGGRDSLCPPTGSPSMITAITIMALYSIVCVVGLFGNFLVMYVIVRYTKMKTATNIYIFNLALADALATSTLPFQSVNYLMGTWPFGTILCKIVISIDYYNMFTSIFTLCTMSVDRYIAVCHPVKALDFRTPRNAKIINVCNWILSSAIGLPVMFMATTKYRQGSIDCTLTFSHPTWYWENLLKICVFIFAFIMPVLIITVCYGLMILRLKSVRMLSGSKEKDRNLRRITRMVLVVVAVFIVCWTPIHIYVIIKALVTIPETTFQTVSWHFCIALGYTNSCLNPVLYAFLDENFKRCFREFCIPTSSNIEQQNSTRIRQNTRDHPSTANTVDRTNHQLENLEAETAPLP
HTR2A ag conf: confirmation of mouse HTR2A serotonin receptor agonists | shares compounds with m5-HT2A agonist | CHO-K1 PathHunter beta-arrestin recruitment, luminescence; DMSO 0%, 30 µM serotonin 100% | activation, % at 7.6 µM | actives 19% (n = 2,300);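 active = mean activation across triplicates above the hit threshold derived in the original primary screen, cut at about 15% in these data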
* = called active by the depositor; i = inactive; · = no result shown.

SMILES	MC4R ag barr	MC4R antagonist	TMEM16A act	MIN6 prolif	m5-HT2A agonist	ANO1 block	MOR ag counter	HTR2A ag conf
O=C(Cc1cccs1)NNC(=S)NCc1ccco1	-3	3	i	-2	15*	i	-1	-3
O=[N+]([O-])c1ccc(NC(=S)NCc2ccncc2)cc1	-2	-3	i	-2	-3	i	·	·
Cc1cc(C)cc(Cn2cc(CN3CC(N4CCN(Cc5ccccc5F)CC4)CS3(=O)=O)nn2)c1 (centres undefined)	·	·	·	·	15*	·	0	5
Cc1cccc(OCC(=O)Nc2nnc(S(=O)(=O)N3CCC(C)CC3)s2)c1	-1	-1	i	0	17*	i	-1	-2
Cc1cccc(C)c1OCC(O)CN1CCN(c2ccccc2)CC1 (centres undefined)	1	4	i	-2	15*	i	0	61*
Cc1ccc(S(=O)(=O)C(C#N)c2nc3ccccc3nc2N2CCN(C)CC2)cc1C (centres undefined)	1	-1	i	-1	7	i	·	·
CC(C(=O)Nc1cccc(S(=O)(=O)N2CCOCC2)c1)N1CCN(C/C=C/c2ccccc2)CC1 (centres undefined)	-2	-3	i	-5	17*	i	-1	21*
CCCc1cc(Nc2cccc(OCC)c2)n2ncnc2n1	1	1	i	0	-2	i	·	·
CC1(C)C(=O)CC[C@]2(C)C3C(=O)C=C4[C@H]5C[C@@](C)(C(=O)O)CC[C@]5(C)CC[C@]4(C)[C@]3(C)CC[C@@H]12 (some centres undefined)	-3	1	i	-3	3	i	·	·
O=C1[C@H](Cc2ccccc2)NCC=CC[C@H](c2ccc(Cl)cc2)N1Cc1ccc(Cl)cc1	2	9	i	·	9	·	·	·
Cc1cc(CNC(=O)c2cccc(OC3CCN(S(=O)(=O)N(C)C)CC3)c2)on1	-3	10	i	1	15*	i	0	0
O=C(CSc1nc2c(c(C(F)(F)F)n1)CCc1ccccc1-2)NCc1ccco1	-1	10	i	-4	-4	i	·	·
Cc1cccc2nc(COc3ccc4ccccc4c3Br)cn12	6	2	i	-6	32*	i	0	11
COC(=O)c1cc2n3ccccc3c(C)c(-c3ccccc3)c-2c1C(=O)OC	-1	-10	i	4	18*	i	0	1
O=S(=O)(c1ccccc1)N1CCNCC1	-1	10	i	-1	-1	i	·	·
Cc1ccccc1-n1ccnc1SCC(=O)O	3	7	i	-2	17*	i	-1	-5
CC(OC(=O)CC1Sc2ccccc2NC1=O)C(=O)NC1CCCC1 (centres undefined)	-1	12	i	1	-4	i	·	·
CCOC(=O)C1=CCN(S(=O)(=O)c2ccc(F)cc2)C1c1ccc(Cl)c(Cl)c1 (centres undefined)	·	·	·	·	-2	·	·	·
COc1ccccc1/C=C/C(=O)NCC(=O)n1nc(C)cc1C	0	0	i	0	19*	i	-1	-1
CCn1cc(CN2CCN(Cc3ccsc3)C(CCO)C2)cn1 (centres undefined)	0	9	i	-4	15*	i	0	5
COC(=O)CNc1c(-c2ccccn2)nc2ccc(Br)cn12	-2	-1	i	1	19*	i	-1	-4
Cc1cc(SCC(=O)OCC(=O)N(C)c2ccccc2)nc2ccccc12	2	-7	i	-1	-2	i	·	·
